A value given as a limit tells only on which side of the number the result lay.

Test [1] deals with T1, Androgen receptor (Rattus norvegicus) (UniProt P15207).
T1 sequence (whole entry): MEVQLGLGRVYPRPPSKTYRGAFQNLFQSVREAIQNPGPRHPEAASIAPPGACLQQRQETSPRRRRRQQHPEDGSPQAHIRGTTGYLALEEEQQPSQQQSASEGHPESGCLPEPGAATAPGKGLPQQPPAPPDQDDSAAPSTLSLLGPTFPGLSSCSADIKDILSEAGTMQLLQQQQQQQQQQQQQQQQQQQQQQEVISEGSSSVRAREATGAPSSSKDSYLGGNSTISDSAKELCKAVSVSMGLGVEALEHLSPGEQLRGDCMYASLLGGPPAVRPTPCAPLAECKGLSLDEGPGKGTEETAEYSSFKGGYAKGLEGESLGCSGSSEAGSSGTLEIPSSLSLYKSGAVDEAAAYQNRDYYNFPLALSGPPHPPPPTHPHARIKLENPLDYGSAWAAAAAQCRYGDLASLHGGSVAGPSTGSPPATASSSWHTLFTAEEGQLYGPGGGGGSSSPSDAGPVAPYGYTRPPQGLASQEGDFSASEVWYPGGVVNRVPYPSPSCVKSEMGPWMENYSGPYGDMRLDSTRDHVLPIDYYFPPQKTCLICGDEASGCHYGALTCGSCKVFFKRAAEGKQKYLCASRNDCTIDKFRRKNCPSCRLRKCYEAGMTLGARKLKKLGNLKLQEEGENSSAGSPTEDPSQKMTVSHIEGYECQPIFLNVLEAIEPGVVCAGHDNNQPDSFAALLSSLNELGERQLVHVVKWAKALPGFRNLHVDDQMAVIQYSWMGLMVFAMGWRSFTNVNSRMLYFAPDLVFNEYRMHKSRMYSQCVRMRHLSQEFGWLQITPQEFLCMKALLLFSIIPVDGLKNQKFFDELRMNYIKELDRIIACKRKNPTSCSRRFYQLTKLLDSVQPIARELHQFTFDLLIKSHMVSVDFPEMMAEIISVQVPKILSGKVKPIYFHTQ
In words: Relative binding affinity for androgen receptor of rat prostate cytosol, displacement of [3H]R-1881 over 2 hr at 0C. The method, boiled down:
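Prostate from male Sprague–Dawley rats (140–160 g) castrated 24 h earlier, homogenised 1/5 w/v. Cytosol incubated with 2.5 nM [3H]R 1881 for 2 h at 0 °C with 0–2500 nM competitor. […] by dextran-coated charcoal (10 min, 0–4 °C; 800g). RBA is the ratio of 50%-displacing concentrations × 100, relative to testosterone.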

Test [2] deals with T2, Estrogen receptor (Mus musculus) (UniProt O08537+P19785). Briefly: Relative binding affinity for Estrogen receptor of mouse uterus cytosol, displacement of [3H]estradiol over 2 hr at 0C. In kind it is protein assay. The method, boiled down: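 Cytosol from uteri of 18-day-old female Swiss mice (homogenised 1/50 w/v), incubated with 5 nM [3H]estradiol for 2 h at 0 °C with 0–2500 nM unlabeled competitor. Bound ligand separated by dextran-coated charcoal, 10 min at 0–4 °C, then centrifuged at 800g. RBA = (50%-displacing concentration of unlabeled estradiol / that of competitor) × 100. Mean of ≥3 experiments or 2 concordant.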
(In general: Loss of bound radioactivity is the signal in a displacement assay; it reports binding, not function.)

Test [3] concerns the target T3, Glucocorticoid receptor (Rattus norvegicus) (UniProt P06536).
T3 sequence (whole entry): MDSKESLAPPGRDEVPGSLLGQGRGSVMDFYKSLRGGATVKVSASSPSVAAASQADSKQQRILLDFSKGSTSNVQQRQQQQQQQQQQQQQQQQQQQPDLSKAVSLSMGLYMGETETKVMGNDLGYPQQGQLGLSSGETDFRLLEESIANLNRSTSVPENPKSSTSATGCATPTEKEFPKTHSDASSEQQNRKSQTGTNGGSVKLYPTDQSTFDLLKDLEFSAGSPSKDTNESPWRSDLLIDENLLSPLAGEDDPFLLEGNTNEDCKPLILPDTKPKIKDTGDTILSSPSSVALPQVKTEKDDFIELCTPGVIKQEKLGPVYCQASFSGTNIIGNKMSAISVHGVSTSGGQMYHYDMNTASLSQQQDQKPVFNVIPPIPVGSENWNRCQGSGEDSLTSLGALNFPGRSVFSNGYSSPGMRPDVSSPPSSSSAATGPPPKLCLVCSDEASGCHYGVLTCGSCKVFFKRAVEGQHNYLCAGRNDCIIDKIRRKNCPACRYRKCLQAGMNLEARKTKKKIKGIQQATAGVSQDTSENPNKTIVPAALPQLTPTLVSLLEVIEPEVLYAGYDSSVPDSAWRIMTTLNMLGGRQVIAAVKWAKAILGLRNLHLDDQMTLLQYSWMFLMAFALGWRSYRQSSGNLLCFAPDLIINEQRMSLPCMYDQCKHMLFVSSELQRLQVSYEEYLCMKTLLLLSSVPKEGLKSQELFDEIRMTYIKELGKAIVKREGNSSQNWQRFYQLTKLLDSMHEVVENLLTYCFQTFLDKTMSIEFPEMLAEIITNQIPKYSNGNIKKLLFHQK
Briefly: Relative binding affinity for glucocorticoid receptor of rat liver cytosol, displacement of [3H]dexamethasone over 4 hr at 0C. Put shortly: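 Rats (male Sprague–Dawley, 140–160 g) adrenalectomized 4–7 days earlier. Perfused liver homogenised 1/10 in Tris-sucrose buffer and spun at 105000g for 60 min at 4 °C. Cytosol incubated with 5 nM [3H]dexamethasone for 4 h at 0 °C with 0–2500 nM competitor. Dextran-charcoal separation used. RBA relative to dexamethasone = 100.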

Test [4] deals with T4, Mineralocorticoid receptor (Rattus norvegicus) (UniProt P22199).
T4 sequence (whole entry): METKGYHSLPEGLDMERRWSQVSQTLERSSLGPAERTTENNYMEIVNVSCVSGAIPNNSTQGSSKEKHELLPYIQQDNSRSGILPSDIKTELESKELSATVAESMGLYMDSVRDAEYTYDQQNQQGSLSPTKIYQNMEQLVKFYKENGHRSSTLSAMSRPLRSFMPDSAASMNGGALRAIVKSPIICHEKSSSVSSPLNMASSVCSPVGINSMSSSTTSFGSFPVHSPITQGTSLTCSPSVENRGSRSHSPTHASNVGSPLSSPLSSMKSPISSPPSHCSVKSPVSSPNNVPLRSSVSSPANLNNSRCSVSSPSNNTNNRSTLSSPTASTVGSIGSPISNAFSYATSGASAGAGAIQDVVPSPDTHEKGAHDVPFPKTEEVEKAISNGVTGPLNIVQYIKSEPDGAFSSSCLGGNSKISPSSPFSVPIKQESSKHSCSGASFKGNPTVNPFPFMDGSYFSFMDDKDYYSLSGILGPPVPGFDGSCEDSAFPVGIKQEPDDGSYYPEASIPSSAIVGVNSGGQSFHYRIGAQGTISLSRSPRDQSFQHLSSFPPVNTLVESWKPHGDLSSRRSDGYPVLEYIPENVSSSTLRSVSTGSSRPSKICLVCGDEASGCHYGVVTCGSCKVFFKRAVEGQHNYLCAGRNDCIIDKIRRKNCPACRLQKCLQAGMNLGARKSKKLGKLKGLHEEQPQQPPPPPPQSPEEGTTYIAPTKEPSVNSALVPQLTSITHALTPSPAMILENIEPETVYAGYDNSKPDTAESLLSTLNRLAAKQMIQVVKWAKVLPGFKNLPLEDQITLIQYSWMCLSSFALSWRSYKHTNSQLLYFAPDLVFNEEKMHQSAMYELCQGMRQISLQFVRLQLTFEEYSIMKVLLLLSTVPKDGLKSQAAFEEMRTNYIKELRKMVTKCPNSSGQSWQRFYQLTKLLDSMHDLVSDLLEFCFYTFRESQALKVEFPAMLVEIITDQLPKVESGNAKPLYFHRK
Briefly: Relative binding affinity for mineralocorticoid receptor of rat kidney homogenates, displacement of [3H]aldosterone over 30 min at 25 degree C. The method, boiled down: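 Perfused kidneys from adrenalectomized (4–7 days) male Sprague–Dawley rats homogenised 1/3 in Krebs-Ringer phosphate buffer. Homogenate incubated with 2.5 nM [3H]aldosterone for 30 min at 25 °C with 0–2500 nM competitor, then centrifuged at 800g for 10 min at 0 °C. Bound ligand measured by dextran-charcoal. RBA relative to aldosterone = 100.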

Test [5] has as its target T5, Progesterone receptor (Oryctolagus cuniculus) (UniProt P06186).
T5 sequence (whole entry): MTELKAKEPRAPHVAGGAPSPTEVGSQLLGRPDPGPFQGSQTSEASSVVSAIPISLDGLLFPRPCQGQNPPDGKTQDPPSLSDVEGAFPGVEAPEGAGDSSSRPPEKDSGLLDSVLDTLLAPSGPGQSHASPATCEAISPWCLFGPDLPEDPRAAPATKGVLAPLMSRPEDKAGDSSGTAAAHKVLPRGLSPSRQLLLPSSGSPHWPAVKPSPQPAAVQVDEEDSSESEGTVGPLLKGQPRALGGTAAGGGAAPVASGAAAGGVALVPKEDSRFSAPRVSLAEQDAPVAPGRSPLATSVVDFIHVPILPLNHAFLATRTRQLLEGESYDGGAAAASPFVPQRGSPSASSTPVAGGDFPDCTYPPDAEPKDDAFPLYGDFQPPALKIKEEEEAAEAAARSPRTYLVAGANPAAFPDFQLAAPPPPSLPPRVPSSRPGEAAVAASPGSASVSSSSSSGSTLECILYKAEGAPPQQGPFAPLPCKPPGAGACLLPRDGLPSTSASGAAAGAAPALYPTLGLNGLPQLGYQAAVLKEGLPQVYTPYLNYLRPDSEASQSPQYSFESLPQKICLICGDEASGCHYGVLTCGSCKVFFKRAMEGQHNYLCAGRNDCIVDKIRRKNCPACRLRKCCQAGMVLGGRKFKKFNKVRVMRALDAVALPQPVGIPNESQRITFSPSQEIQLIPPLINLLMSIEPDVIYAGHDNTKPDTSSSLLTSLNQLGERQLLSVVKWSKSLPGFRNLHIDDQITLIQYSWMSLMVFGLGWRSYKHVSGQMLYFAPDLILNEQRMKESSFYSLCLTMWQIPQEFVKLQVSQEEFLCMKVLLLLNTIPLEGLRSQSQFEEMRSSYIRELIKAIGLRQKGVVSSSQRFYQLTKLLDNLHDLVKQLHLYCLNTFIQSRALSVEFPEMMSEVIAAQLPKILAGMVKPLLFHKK
Briefly: Relative binding affinity for Progesterone receptor of rabbit uterus cytosol, displacement of [3H]R5020 over 24 hr at 0C. The method, boiled down: (§1)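 Uteri from estrogen-primed female New Zealand rabbits (1 kg, 50–55 days old) homogenised 1/50 in 10 mM Tris-HCl pH 7.4, 0.25 M sucrose. Cytosol spun at 105000g for 60 min at 4 °C, then incubated with 2.5 nM [3H]R 5020 for 24 h at 0 °C with 0–2500 nM competitor. Bound ligand taken by dextran-charcoal. RBA taken relative to progesterone.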

Test [6] deals with T2, Estrogen receptor (Mus musculus). In words: Binding affinity to Steroid Hormone Receptor was determined using [6,7-3H]estradiol as radioligand. In kind it is protein assay. Particulars: tested as the 3H-labelled form. Put shortly: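 Uteri came from 18-day-old female Swiss mice and were homogenized 1/50 (w/v). Uterine cytosol was labeled with 5 nM [3H]estradiol for 2 h at 0 °C with 0–2500 nM competing steroid. Bound radioactivity was measured after dextran-coated charcoal treatment and an 800g centrifugation. The 50%-inhibition concentrations gave RBA × 100 relative to estradiol (100). Results are means of ≥3 or two experiments.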

Test [7] deals with T1, Androgen receptor (Rattus norvegicus). In words: Binding affinity to Steroid Hormone Receptor was determined using [6,7-3H] R 1881 as radioligand. Particulars: tested as the 3H-labelled form. The method, boiled down:
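Prostate was taken from male Sprague–Dawley rats (140–160 g) castrated 24 h before and homogenized 1/5 (w/v). Cytosol was incubated with 2.5 nM [3H]R 1881 for 2 h at 0 °C with 0–2500 nM unlabeled competitor. Free ligand was removed with DCC (0.625% dextran–1.25% charcoal, 10 min, 0–4 °C, 800g spin). RBA is relative to testosterone = 100. Values are means of ≥3 experiments (SEM) or of two.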

The target in test [8] is T3, Glucocorticoid receptor (Rattus norvegicus).
Test [9] has as its target T5, Progesterone receptor (Oryctolagus cuniculus). In words: Binding affinity to Steroid Hormone Receptor was determined using [6,7-3H]R5020 as radioligand. Put shortly: as §1
Test [10] concerns the target T4, Mineralocorticoid receptor (Rattus norvegicus). In words: Binding affinity to Steroid Hormone Receptor was determined using [1,2-3 H]aldosterone as radioligand. Put shortly:
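Rats were male Sprague–Dawley, 140–160 g, adrenalectomized 4–7 days. Perfused kidney was homogenized 1/3 (w/v) in Krebs-Ringer phosphate buffer. Homogenate was incubated with 2.5 nM [3H]aldosterone for 30 min at 25 °C with 0–2500 nM competitor, then spun at 800g for 10 min at 0 °C. Bound ligand was separated by dextran-coated charcoal. RBA = 100 × ratio of the 50%-displacing concentrations, with aldosterone set at 100.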

T2 sequence (O08537 whole entry, looked up): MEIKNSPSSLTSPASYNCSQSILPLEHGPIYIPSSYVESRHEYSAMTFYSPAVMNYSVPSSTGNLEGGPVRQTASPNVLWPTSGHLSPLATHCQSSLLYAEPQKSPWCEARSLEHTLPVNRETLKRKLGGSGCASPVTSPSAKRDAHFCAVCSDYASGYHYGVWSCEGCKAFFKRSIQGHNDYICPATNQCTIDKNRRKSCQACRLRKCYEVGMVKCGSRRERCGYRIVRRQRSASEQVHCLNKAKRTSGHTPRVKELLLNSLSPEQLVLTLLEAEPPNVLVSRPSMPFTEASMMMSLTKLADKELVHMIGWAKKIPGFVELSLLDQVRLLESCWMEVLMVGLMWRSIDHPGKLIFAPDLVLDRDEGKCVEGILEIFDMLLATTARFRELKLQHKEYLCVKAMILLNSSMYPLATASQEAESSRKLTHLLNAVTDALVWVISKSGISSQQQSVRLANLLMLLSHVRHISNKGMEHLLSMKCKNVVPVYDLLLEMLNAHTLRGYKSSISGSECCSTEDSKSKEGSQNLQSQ
T2 sequence (P19785 whole entry, looked up): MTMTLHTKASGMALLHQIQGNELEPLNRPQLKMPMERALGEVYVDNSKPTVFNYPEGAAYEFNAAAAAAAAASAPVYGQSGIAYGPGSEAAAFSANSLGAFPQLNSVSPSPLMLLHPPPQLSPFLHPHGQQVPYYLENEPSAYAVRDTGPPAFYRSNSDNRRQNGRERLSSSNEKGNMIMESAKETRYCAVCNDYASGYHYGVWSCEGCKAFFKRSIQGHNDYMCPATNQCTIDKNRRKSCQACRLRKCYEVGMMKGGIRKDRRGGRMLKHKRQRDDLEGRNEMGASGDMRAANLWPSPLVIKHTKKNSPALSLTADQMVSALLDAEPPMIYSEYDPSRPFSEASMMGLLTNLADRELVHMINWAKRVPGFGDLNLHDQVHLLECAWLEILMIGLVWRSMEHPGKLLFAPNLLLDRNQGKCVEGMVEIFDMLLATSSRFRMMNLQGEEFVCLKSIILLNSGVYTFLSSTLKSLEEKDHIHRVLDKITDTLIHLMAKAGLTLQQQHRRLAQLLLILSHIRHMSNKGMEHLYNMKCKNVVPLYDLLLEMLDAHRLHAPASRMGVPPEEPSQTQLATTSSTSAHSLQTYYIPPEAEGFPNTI

With `CC12CCC(=O)C=C1CCC1C2CCC2(C)C1C[C@H]([Se]c1ccccc1)C2O` (stereo not given in full), the RBA was 1.9 in test [1]; under 0.1 in test [2]; under 0.1 in [3]; under 0.1 in test [4]; under 0.1 in [5].

Turning to `CCC(=O)[C@@]1(C)CC[C@H]2[C@@H]3CCC4=CC(=O)CCC4=C3CCC21C` (stereo not given in full), in [6], the Specific activity is 57 Ci mM-1.

As to `CC12CCC(=O)C=C1CCC1C2C2CC3(C(O)O2)C(C(=O)CO)CCC13` (stereo not given), the Specific activity in test [7] is 53 Ci mM-1.

Consider `C[C@@H]1C[C@H]2[C@@H]3CCC4=CC(=O)C=C[C@]4(C)[C@@]3(F)[C@@H](O)C[C@]2(C)[C@@]1(O)C(=O)CO`, for which the Specific activity in test [8] is 26 Ci mM-1.

As for `C[C@]1(O)CC[C@H]2[C@@H]3CCC4=CC(=O)CCC4=C3C=C[C@@]21C`, in test [9], the Specific activity was 56 Ci mM-1.

For the compound `CC(=O)[C@@]1([Se]c2ccccc2)CCC2C3CCC4=CC(=O)CCC4(C)C3CCC21C` (stereo not given in full), the RBA was under 0.1 in test [1]; under 0.1 in [2]; under 0.1 in [3]; 0.23 in test [4]; 2.1 in [5].

As for `C[C@]12CC[C@@H]3c4ccc(O)cc4CC[C@H]3[C@@H]1CC[C@@H]2O`, the Specific activity in test [10] is 50 Ci mM-1.

On to `CC12CCC(=O)C=C1CCC1C2CCC2(C)C1CC[C@@H]2C(=O)C[Se]c1ccccc1` (stereo not given in full), for which the RBA in [1] is 1.7; in test [2], under 0.1; in test [3], 0.6; in test [4], 2.1; in [5] it was 59.

Consider `CC12CCC(=O)C=C1CCC1C2CCC2(C)C1C[C@@H]([Se]c1ccccc1)C2O` (stereo not given in full), for which the RBA in test [1] was 0.33; in [2], under 0.1; in [3], 0.23; in test [4] it was 0.15; in test [5] it was 0.8.

The record behind these values is ChEMBL document CHEMBL1121469, “Synthesis and biochemical screening of phenylselenium-substituted steroid hormones” (J Med Chem, 1980).
